Measured values taken from ChEMBL document CHEMBL3425447, “Discovery of Orally Available Runt-Related Transcription Factor 3 (RUNX3) Modulators for Anticancer Chemotherapy by Epigenetic Activation and Protein Stabilization” (J Med Chem, 2015).

Experiments:
C2C12 = experiment: Induction of RUNX transcriptional activation in mouse C2C12-6xOSE2 cells at 1 uM after 24 hrs by luciferase reporter assay relative to FGF-2; format: functional
Procedure, shortened: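 C2C12-6xOSE stable cells grown in DMEM with 10% FBS at 37°C, 5% CO2. Seeded at 1 × 10^4 cells/well; next day treated with compound or FGF-2 (1 µM each). After 24 h, luciferase measured with Bright-Glo. Activity expressed as percent of the FGF-2 positive-control response.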

[1] = Growth inhibition of human HCT15 cells after 5 days by sulforhodamine B assay; format: functional; settings: HCT-15, 120 h
[2] = Growth inhibition of human NUGC3 cells after 5 days by sulforhodamine B assay; format: functional; settings: NUGC-3, 120 h
Histone deacetylase = experiment: Inhibition of HDAC in human HeLa cell nuclear extract using Fluor de Lys as substrate incubated with compound for 30 mins by microtiter-plate reading flourimeter analysis; format: protein assay
ACHN = experiment: Growth inhibition of human ACHN cells after 5 days by sulforhodamine B assay; format: functional; settings: 120 h
[3] = Growth inhibition of human PC3 cells after 5 days by sulforhodamine B assay; format: functional; settings: PC-3, 120 h
NCI-H23 = experiment: Growth inhibition of human NCI-H23 cells after 5 days by sulforhodamine B assay; format: functional; settings: NCI-H23, 120 h
MDA-MB-231 = experiment: Growth inhibition of human MDA-MB-231 cells after 5 days by sulforhodamine B assay; format: functional; settings: MDA-MB-231, 120 h
[4] = Metabolic stability in mouse liver microsomes assessed as compound remaining at 1 uM after 30 mins byLC-ESI/MS/MS analysis in presence of NADPH; format: ADME; settings: read-out: Stability
Procedure, shortened: (§1)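 Compound at 1 µM incubated in triplicate with pooled mouse liver microsomes (0.5 mg/ml final) in 0.1 M potassium phosphate, pH 7.4, at 37°C, with or without 1 mM NADPH. Reactions stopped at 0 and 30 min with ice-cold acetonitrile containing internal standard. After centrifugation, supernatant analyzed by LC-ESI/MS/MS; percent remaining from analyte/IS peak-area ratios. Buspirone served as positive control.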

[5] = Metabolic stability in mouse liver microsomes assessed as compound remaining at 1 uM after 30 mins by LC-ESI/MS/MS analysis in absence of NADPH; format: ADME; settings: read-out: Stability; procedure, shortened: as §1
HEK293 [6] = experiment: Induction of myc-tagged RUNX3 acetylation in human HEK293 cells assessed as RUNX3 level at 1 uM after 24 hrs by immunoprecipitation analysis relative to TSA; format: functional
Procedure, shortened: (§2)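 HEK293 cells (DMEM, 10% FBS) transfected with myc-RUNX3 vector using Lipofectamine 2000. Next day treated at 1 µM for 24 h. Lysates (HEPES pH 7.5, NP-40 buffer) immunoprecipitated with anti-myc antibody and protein G beads at 4°C. Immunoprecipitates western-blotted with anti-acetylated lysine antibody; relative acetylated RUNX3 quantified.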

HEK293 [7] = experiment: Induction of myc-tagged RUNX3 acetylation in human HEK293 cells assessed as acetylated RUNX3 level at 1 uM after 24 hrs by immunoprecipitation analysis relative to TSA; format: functional; procedure, shortened: as §2

IC50 (Histone deacetylase)	GI50 (ACHN)	GI50 (NCI-H23)	GI50 (MDA-MB-231)	remaining at 0.5 h, 1 µM [4]	remaining at 0.5 h, 1 µM [5]	Compound	Activity (C2C12)	GI50 [1]	GI50 [2]	GI50 [3]	fold change (FC) (HEK293 [6])	fold change (FC) (HEK293 [7])
0.46 µM	6440 nM	> 10000 nM	> 10 µM			O=C(/C=C/c1cccn(Cc2ccccn2)c1=O)NO	35.6%	> 10000 nM	> 10000 nM	10.2 µM		
0.19 µM	1530 nM	2300 nM	1.59 µM			O=C(/C=C/c1cccn(Cc2ccccc2Br)c1=O)NO	86%	2400 nM	1660 nM	2.88 µM		
0.11 µM	700 nM	910 nM	0.84 µM	28.3%	103%	CC(C)(C)c1ccc(CCn2cccc(/C=C/C(=O)NO)c2=O)cc1	104.7%	710 nM	470 nM	0.5 µM	1.2	0.1
0.57 µM	> 10000 nM	5210 nM	> 10 µM			O=C(/C=C/c1cccn(CCCc2cccnc2)c1=O)NO	30%	> 10000 nM	> 10000 nM	> 10 µM		
0.15 µM	1260 nM	2690 nM	3.18 µM	61.5%	98.6%	COc1cccc(Cn2cccc(/C=C/C(=O)NO)c2=O)c1	200%	2600 nM	1690 nM	1.82 µM	2	17
0.1 µM	740 nM	1220 nM	1.85 µM	20.7%	96.7%	O=C(/C=C/c1cccn(CCCc2cccc(Br)c2)c1=O)NO	100.8%	1160 nM	1200 nM	1.26 µM	0.7	0.4
0.38 µM	4730 nM	5300 nM	6.26 µM			COc1ccc(Cn2cccc(/C=C/C(=O)NO)c2=O)cc1	84.6%	4520 nM	3880 nM	4.7 µM		
0.23 µM	3240 nM	4960 nM	6.95 µM			CCc1ccccc1Cn1cccc(/C=C/C(=O)NO)c1=O	52.3%	3930 nM	5410 nM	5.02 µM		
0.1 µM	1480 nM	3000 nM	2.49 µM			O=C(/C=C/c1cccn(Cc2ccc(Br)cc2)c1=O)NO	99.2%	4310 nM	2110 nM	1.88 µM		
> 10 µM	> 10000 nM	> 10000 nM	> 10 µM			O=C(/C=C/c1cccn(CCc2ccncc2)c1=O)NO	19.6%	> 10000 nM	> 10000 nM	> 10 µM		
0.12 µM	940 nM	1810 nM	1.74 µM			CCOc1cccc(CCn2cccc(/C=C/C(=O)NO)c2=O)c1	76.9%	920 nM	1420 nM	1.34 µM		
0.3 µM	4160 nM	6700 nM	10 µM			O=C(/C=C/c1cccn(Cc2cccnc2)c1=O)NO	32.3%	7510 nM	5940 nM	5.33 µM		
0.1 µM	1540 nM	2350 nM	3.68 µM			CCc1ccc(Cn2cccc(/C=C/C(=O)NO)c2=O)cc1	74.3%	1860 nM	1670 nM	2.07 µM		
0.07 µM	700 nM	690 nM	0.72 µM	11.1%	96.5%	CCc1ccc(CCn2cccc(/C=C/C(=O)NO)c2=O)cc1	106%	690 nM	740 nM	0.53 µM	0.4	0.2
0.36 µM	2140 nM	3040 nM	6.39 µM			O=C(/C=C/c1cccn(CCc2ccc(Br)cc2)c1=O)NO	53.5%	8600 nM	2830 nM	4.84 µM		
0.09 µM	2800 nM	2810 nM	2.59 µM			CC(C)(C)c1ccc(Cn2cccc(/C=C/C(=O)NO)c2=O)cc1	46.4%	2400 nM	1820 nM	3.04 µM		
0.14 µM	980 nM	1310 nM	1.36 µM			COc1ccc(CCCn2cccc(/C=C/C(=O)NO)c2=O)cc1	97.6%	900 nM	970 nM	1.78 µM		
0.07 µM	2340 nM	1050 nM	2.05 µM	59.6%	105%	CCOc1ccc(CCn2cccc(/C=C/C(=O)NO)c2=O)cc1	119.5%	1000 nM	1280 nM	0.14 µM	0.8	0.2
0.31 µM	1710 nM	2150 nM	2.88 µM			CCc1ccc(CCCn2cccc(/C=C/C(=O)NO)c2=O)cc1	14.3%	1060 nM	1740 nM	1.85 µM		
0.16 µM	2000 nM	3300 nM	4.9 µM			O=C(/C=C/c1cccn(CCc2cccc(Br)c2)c1=O)NO	74%	7290 nM	1990 nM	3.58 µM		
3.94 µM	> 10000 nM	> 10000 nM	> 10 µM			O=C(/C=C/c1cccn(CCc2ccccn2)c1=O)NO	26.7%	> 10000 nM	> 10000 nM	> 10 µM		
0.38 µM	3030 nM	3040 nM	3.07 µM			O=C(/C=C/c1cccn(Cc2cccc(Br)c2)c1=O)NO	91.6%	2730 nM	2780 nM	4.84 µM		
0.38 µM	1830 nM	1780 nM	2.23 µM			CC(C)(C)c1ccc(CCCn2cccc(/C=C/C(=O)NO)c2=O)cc1	34.4%	1420 nM	1310 nM	1.48 µM		
0.21 µM	4190 nM	4880 nM	4.38 µM			O=C(/C=C/c1cccn(CCCc2ccc(Br)cc2)c1=O)NO	53.8%	7450 nM	4020 nM	3.97 µM		
0.42 µM	9490 nM	3010 nM	4.92 µM			O=C(/C=C/c1cccn(Cc2ccncc2)c1=O)NO	69.1%	> 10000 nM	9190 nM	9.17 µM		
0.32 µM	3590 nM	4920 nM	3.89 µM			CCOc1ccccc1CCn1cccc(/C=C/C(=O)NO)c1=O	30.9%	6060 nM	3920 nM	4.92 µM		
						O=C(CCCCCCC(=O)Nc1ccccc1)NO [VORINOSTAT]	80.2%					
0.48 µM	1920 nM	1880 nM	2.89 µM	24.2%		O=C(/C=C/c1cccn(CCCc2ccccc2Br)c1=O)NO	162.8%	1580 nM	1500 nM	1.86 µM		
0.07 µM	2930 nM	5060 nM	6.94 µM			COc1cccc(CCn2cccc(/C=C/C(=O)NO)c2=O)c1	53.8%	> 10000 nM	2910 nM	5.87 µM		

Compound	IC50 (Histone deacetylase)	GI50 (ACHN)	GI50 (NCI-H23)	GI50 (MDA-MB-231)	remaining at 0.5 h, 1 µM [4]	remaining at 0.5 h, 1 µM [5]	Activity (C2C12)	GI50 [1]	GI50 [2]	GI50 [3]	fold change (FC) (HEK293 [6])	fold change (FC) (HEK293 [7])
O=C1CC2(CCCC2)CC(=O)N1CCCCN1CCN(c2ncccn2)CC1 [BUSPIRONE]					0.4%	101%						
